# Laboratory results: ChEMBL document CHEMBL4715736, “Identification of anticancer agents based on the thieno[2,3-b]pyridine and 1H-pyrazole molecular scaffolds” (2016)
# Tests used:
# Assay type in all cases: functional
# NCI-H460 [1] = test: Growth inhibition of human NCI-H460 cells assessed as cell growth at 0.01 uM incubated for 48 hrs by sulforhodamine B assay relative to control; details: read-out: Activity
# COLO 205 [2] = test: Growth inhibition of human COLO 205 cells assessed as cell growth at 0.01 uM incubated for 48 hrs by sulforhodamine B assay relative to control; details: read-out: Activity
# Summary of the method: (§1)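 NCI Developmental Therapeutics Program NCI60 panel. Compounds that were active in the 10 µM one-dose screen went on to dose–response testing. Growth at each concentration is expressed relative to untreated control (100%). GI50 (concentration giving 50% of maximal inhibition of proliferation) and TGI (concentration giving total growth inhibition) were derived from the curves.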
# SF-268 [3] = test: Growth inhibition of human SF-268 cells assessed as cell growth at 0.01 uM incubated for 48 hrs by sulforhodamine B assay relative to control; details: read-out: Activity
# OVCAR-4 = test: Growth inhibition of human OVCAR-4 cells assessed as cell growth at 0.01 uM incubated for 48 hrs by sulforhodamine B assay relative to control; details: read-out: Activity
# A498 = test: Growth inhibition of human A498 cells assessed as cell growth at 0.01 uM incubated for 48 hrs by sulforhodamine B assay relative to control; details: read-out: Activity; summary of the method: as §1
# A549 = test: Growth inhibition of human A549/ATCC cells assessed as cell growth at 0.1 uM incubated for 48 hrs by sulforhodamine B assay relative to control; details: read-out: Activity; summary of the method: as §1
# NCI-H226 = test: Growth inhibition of human NCI-H226 cells assessed as cell growth at 0.1 uM incubated for 48 hrs by sulforhodamine B assay relative to control; details: read-out: Activity
# COLO 205 [4] = test: Growth inhibition of human COLO 205 cells assessed as cell growth at 0.1 uM incubated for 48 hrs by sulforhodamine B assay relative to control; details: read-out: Activity; summary of the method: as §1
# SF-295 = test: Growth inhibition of human SF-295 cells assessed as cell growth at 0.1 uM incubated for 48 hrs by sulforhodamine B assay relative to control; details: read-out: Activity
# SK-MEL-28 = test: Growth inhibition of human SK-MEL-28 cells assessed as cell growth at 0.1 uM incubated for 48 hrs by sulforhodamine B assay relative to control; details: read-out: Activity
# OVCAR-5 [5] = test: Growth inhibition of human OVCAR-5 cells assessed as cell growth at 0.1 uM incubated for 48 hrs by sulforhodamine B assay relative to control; details: read-out: Activity
# OVCAR-8 = test: Growth inhibition of human OVCAR-8 cells assessed as cell growth at 0.1 uM incubated for 48 hrs by sulforhodamine B assay relative to control; details: read-out: Activity
# HOP-92 = test: Growth inhibition of human HOP-92 cells assessed as cell growth at 1 uM incubated for 48 hrs by sulforhodamine B assay relative to control; details: read-out: Activity
# HT-29 [6] = test: Growth inhibition of human HT-29 cells assessed as cell growth at 1 uM incubated for 48 hrs by sulforhodamine B assay relative to control; details: read-out: Activity
# KM12 = test: Growth inhibition of human KM12 cells assessed as cell growth at 1 uM incubated for 48 hrs by sulforhodamine B assay relative to control; details: read-out: Activity
# U-251 [7] = test: Growth inhibition of human U-251 cells assessed as cell growth at 1 uM incubated for 48 hrs by sulforhodamine B assay relative to control; details: read-out: Activity
# OVCAR-5 [8] = test: Growth inhibition of human OVCAR-5 cells assessed as cell growth at 1 uM incubated for 48 hrs by sulforhodamine B assay relative to control; details: read-out: Activity
# NCI/ADR-RES = test: Growth inhibition of human NCI/ADR-RES cells assessed as cell growth at 1 uM incubated for 48 hrs by sulforhodamine B assay relative to control; details: read-out: Activity
# SN12C = test: Growth inhibition of human SN12C cells assessed as cell growth at 1 uM incubated for 48 hrs by sulforhodamine B assay relative to control; details: read-out: Activity
# BT-549 = test: Growth inhibition of human BT-549 cells assessed as cell growth at 1 uM incubated for 48 hrs by sulforhodamine B assay relative to control; details: read-out: Activity
# NCI-H522 = test: Growth inhibition of human NCI-H522 cells assessed as cell growth at 100 uM incubated for 48 hrs by sulforhodamine B assay relative to control; details: read-out: Activity
# HCT-116 = test: Growth inhibition of human HCT-116 cells assessed as cell growth at 100 uM incubated for 48 hrs by sulforhodamine B assay relative to control; details: read-out: Activity
# U-251 [9] = test: Growth inhibition of human U-251 cells assessed as cell growth at 100 uM incubated for 48 hrs by sulforhodamine B assay relative to control; details: read-out: Activity
# LOX IMVI = test: Growth inhibition of human LOX IMVI cells assessed as cell growth at 100 uM incubated for 48 hrs by sulforhodamine B assay relative to control; details: read-out: Activity
# M14 = test: Growth inhibition of human M14 cells assessed as cell growth at 100 uM incubated for 48 hrs by sulforhodamine B assay relative to control; details: read-out: Activity
# MDA-MB-435 = test: Growth inhibition of human MDA-MB-435 cells assessed as cell growth at 100 uM incubated for 48 hrs by sulforhodamine B assay relative to control; details: read-out: Activity
# TK-10 = test: Growth inhibition of human TK-10 cells assessed as cell growth at 100 uM incubated for 48 hrs by sulforhodamine B assay relative to control; details: read-out: Activity
# RPMI-8226 = test: Growth inhibition of human RPMI-8226 cells incubated for 48 hrs by sulforhodamine B assay
# Summary of the method: (§2)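 NCI DTP 60-line human tumour panel. Dose-response curves were run only for ligands active in the initial 10 µM screen. GI50 (concentration giving 50% of maximal inhibition of proliferation) and TGI (concentration giving total growth inhibition) were derived from these curves.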
# SR = test: Growth inhibition of human SR cells incubated for 48 hrs by sulforhodamine B assay; summary of the method: as §2
# NCI-H460 [10] = test: Growth inhibition of human NCI-H460 cells incubated for 48 hrs by sulforhodamine B assay
# Summary of the method: (§3)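 NCI60 panel at the NCI Developmental Therapeutics Program. Only compounds active in the 10 µM screen went to dose-response testing. GI50, the concentration giving 50% of maximal inhibition of proliferation, and TGI, the concentration giving total growth inhibition, were derived from the dose-response curves.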
# HCC 2998 = test: Growth inhibition of human HCC 2998 cells incubated for 48 hrs by sulforhodamine B assay; details: for CC50: read-out: LC50 (the source's name)
# HT-29 [11] = test: Growth inhibition of human HT-29 cells incubated for 48 hrs by sulforhodamine B assay; summary of the method: as §3
# SF-268 [12] = test: Growth inhibition of human SF-268 cells incubated for 48 hrs by sulforhodamine B assay; summary of the method: as §2
# U-251 [13] = test: Growth inhibition of human U-251 cells incubated for 48 hrs by sulforhodamine B assay; summary of the method: as §2
# OVCAR-3 = test: Growth inhibition of human OVCAR-3 cells incubated for 48 hrs by sulforhodamine B assay; details: for CC50: read-out: LC50 (the source's name); summary of the method: as §2
smiles,measurement,setting,value
CCc1ccccc1NC(=O)c1sc2nc3c(cc2c1N)C(=O)CCC3,growth at 0.01 µM,NCI-H460 [1],100%
same,growth at 0.01 µM,COLO 205 [2],102%
same,growth at 0.01 µM,SF-268 [3],103%
same,growth at 0.01 µM,OVCAR-4,89%
same,growth at 0.01 µM,A498,80%
same,growth at 0.1 µM,A549,88%
same,growth at 0.1 µM,NCI-H226,86%
same,growth at 0.1 µM,COLO 205 [4],98%
same,growth at 0.1 µM,SF-295,76%
same,growth at 0.1 µM,SK-MEL-28,79%
same,growth at 0.1 µM,OVCAR-5 [5],83%
same,growth at 0.1 µM,OVCAR-8,97%
same,growth at 1 µM,HOP-92,35%
same,growth at 1 µM,HT-29 [6],13%
same,growth at 1 µM,KM12,21%
same,growth at 1 µM,U-251 [7],33%
same,growth at 1 µM,OVCAR-5 [8],50%
same,growth at 1 µM,NCI/ADR-RES,21%
same,growth at 1 µM,SN12C,40%
same,growth at 1 µM,BT-549,50%
same,growth at 100 µM,NCI-H522,19%
same,growth at 100 µM,HCT-116,6%
same,growth at 100 µM,U-251 [9],-15%
same,growth at 100 µM,LOX IMVI,24%
same,growth at 100 µM,M14,7%
same,growth at 100 µM,MDA-MB-435,-48%
same,growth at 100 µM,TK-10,13%
same,GI50,RPMI-8226,0.853 µM
same,LC50,RPMI-8226,> 100 µM
same,TGI,RPMI-8226,≥ 100 µM
same,GI50,SR,0.406 µM
same,LC50,SR,> 100 µM
same,TGI,SR,> 100 µM
same,GI50,NCI-H460 [10],0.345 µM
same,LC50,NCI-H460 [10],> 100 µM
same,TGI,NCI-H460 [10],> 100 µM
same,GI50,HCC 2998,1.43 µM
same,TGI,HCC 2998,> 100 µM
same,CC50,HCC 2998,> 100 µM
same,GI50,HT-29 [11],0.372 µM
same,LC50,HT-29 [11],> 100 µM
same,TGI,HT-29 [11],29.5 µM
same,GI50,SF-268 [12],10.1 µM
same,LC50 (concentration killing 50% of cells),SF-268 [12],> 100 µM
same,TGI,SF-268 [12],> 100 µM
same,GI50,U-251 [13],0.499 µM
same,LC50 (concentration killing 50% of cells),U-251 [13],> 100 µM
same,TGI,U-251 [13],29.1 µM
same,GI50,OVCAR-3,0.367 µM
same,TGI,OVCAR-3,15.8 µM
same,CC50,OVCAR-3,> 100 µM
CCc1cccc(C)c1NC(=O)c1sc2nc3c(cc2c1N)C(=O)CCC3,growth at 0.01 µM,NCI-H460 [1],101%
same,growth at 0.01 µM,COLO 205 [2],96%
same,growth at 0.01 µM,SF-268 [3],97%
same,growth at 0.01 µM,OVCAR-4,89%
same,growth at 0.01 µM,A498,80%
same,growth at 0.1 µM,A549,93%
same,growth at 0.1 µM,NCI-H226,94%
same,growth at 0.1 µM,COLO 205 [4],102%
same,growth at 0.1 µM,SF-295,85%
same,growth at 0.1 µM,SK-MEL-28,91%
same,growth at 0.1 µM,OVCAR-5 [5],88%
same,growth at 0.1 µM,OVCAR-8,97%
same,growth at 1 µM,HOP-92,39%
same,growth at 1 µM,KM12,24%
same,growth at 1 µM,U-251 [7],37%
same,growth at 1 µM,OVCAR-5 [8],59%
same,growth at 1 µM,NCI/ADR-RES,33%
same,growth at 1 µM,SN12C,45%
same,growth at 100 µM,HCT-116,4%
same,growth at 100 µM,U-251 [9],4%
same,growth at 100 µM,LOX IMVI,8%
same,growth at 100 µM,M14,-17%
same,growth at 100 µM,MDA-MB-435,-13%
same,GI50,RPMI-8226,0.0141 µM
same,LC50,RPMI-8226,> 100 µM
same,TGI,RPMI-8226,≥ 100 µM
same,GI50,SR,0.403 µM
same,LC50,SR,> 100 µM
same,TGI,SR,≥ 100 µM
same,GI50,NCI-H460 [10],0.355 µM
same,LC50,NCI-H460 [10],> 100 µM
same,TGI,NCI-H460 [10],12.6 µM
same,GI50,HCC 2998,1.33 µM
same,TGI,HCC 2998,> 100 µM
same,CC50,HCC 2998,> 100 µM
same,GI50,SF-268 [12],3.04 µM
same,LC50 (concentration killing 50% of cells),SF-268 [12],> 100 µM
same,TGI,SF-268 [12],> 100 µM
same,GI50,U-251 [13],0.57 µM
same,LC50 (concentration killing 50% of cells),U-251 [13],> 100 µM
same,TGI,U-251 [13],> 100 µM
same,GI50,OVCAR-3,0.374 µM
same,TGI,OVCAR-3,2.3 µM
same,CC50,OVCAR-3,> 100 µM
